pIC50: −log10 of the molar value.
What was measured:
[1] = Cytotoxicity against human NCI-H322 cells assessed as reduction in cell viability measured after 72 hrs by CellTiter-Blue cell viability assay; format: functional, cell-based; conditions: for pIC50: Homo sapiens, NCI-H322, 72 h, read-out: IC50
Summary of the method: (§1)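 Monolayer cultures in RPMI-1640 with 10% FBS at 37°C, seeded at 850 (H460 CTR5), 660 (H460 LKB1+/+) or 1780 (H322) cells/well so that the end point reaches 70–80% confluence. Treated 72h; vehicle 0.15% DMSO. CellTiter-Blue added until colour change (50–60, 80–90 or 100–120 min respectively), fluorescence read at 590 nm. IC50 by nonlinear regression; three independent experiments.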

[2] = Cytotoxicity against human LKB1-positive NCI-H460 cells assessed as reduction in cell viability measured after 72 hrs by CellTiter-Blue cell viability assay; format: functional, cell-based; conditions: for pIC50: Homo sapiens, NCI-H460, 72 h, read-out: IC50; summary of the method: as §1
[3] = Cytotoxicity against human NCI-H460 cells expressing CTR5 gene assessed as reduction in cell viability measured after 72 hrs by CellTiter-Blue cell viability assay; format: functional, cell-based; conditions: for pIC50: Homo sapiens, NCI-H460, 72 h, read-out: IC50; summary of the method: as §1
[4] = Cytotoxicity against human NCI-H460 spheroids expressing CTR5 gene assessed as reduction in cell viability measured after 96 hrs by CellTiter-Glo luminescence viability assay; format: functional, cell-based; conditions: NCI-H460, 96 h
Summary of the method: (§2)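 Spheroids grown in round-bottom ultralow-attachment wells, 495 (H460 CTR5) or 650 (H322) cells/well. Drug exposure 96h with DMSO vehicle. CellTiter-Glo added, shaken 20 min, left 10 min, then luminescence read. IC50 by nonlinear regression; three independent experiments.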

[5] = Cytotoxicity against human NCI-H322 spheroids assessed as reduction in cell viability measured after 96 hrs by CellTiter-Glo luminescence viability assay; format: functional; conditions: NCI-H322, 96 h; summary of the method: as §2
NCI-H460 = test: Induction of autophagy in human NCI-H460 cells expressing CTR5 gene assessed as acidic vesicular organelle formation measured after 72 hrs by acridine orange dye based flow cytometry (reference value: 91.2%); format: functional
Summary of the method: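 H460 CTR5 cells plated in 6-well plates (0.095 × 10⁵ cells/well, RPMI-1640 with 10% FBS) and treated 24 h later with vehicle (0.15% DMSO), drug at 3 or 4 μM, or medium alone for 72 h. Bafilomycin A1 was added to the untreated well 30 min before staining as negative control. Cells were stained with acridine orange for 15 min at 37°C in the dark. Flow cytometry read the red/green (FL3/FL1) ratio; three independent experiments.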

| Compound | pIC50 [1] | pIC50 [2] | pIC50 [3] | pIC50 [4] | pIC50 [5] | Activity (NCI-H460) [%] | IC50 ([1]; nci-h322) | IC50 ([2]; nci-h460) | IC50 ([3]; nci-h460) |
| --- | --- | --- | --- | --- | --- | --- | --- | --- | --- |
| C=C(C)[C@@H]1CC[C@]2(C)[C@H](C[C@@H](F)C34OC(=O)[C@@]5(CC[C@@H](C)[C@H](C)[C@@H]35)CC[C@]42C)[C@@]1(C)CCC(=O)NCc1ccc(F)cc1 | < 4.30 | < 4.30 | < 4.30 |  |  |  |  |  |  |
| C=C(C)[C@@H]1CC[C@]2(C)[C@H](C[C@@H](F)C34OC(=O)[C@@]5(CC[C@@H](C)[C@H](C)[C@@H]35)CC[C@]42C)[C@@]1(C)CCC(=O)NCCc1ccccc1 | < 4.30 | < 4.30 | < 4.30 |  |  |  |  |  |  |
| C=C(C)[C@@H]1CC[C@]2(C)[C@H](C[C@@H](F)C34OC(=O)[C@@]5(CC[C@@H](C)[C@H](C)[C@@H]35)CC[C@]42C)[C@@]1(C)CCC(=O)NCC | 5.14 | 5.11 | 5.28 | 5.24 | 4.94 |  |  |  |  |
| C[C@H]1[C@H](C)CC[C@@]23CC[C@]4(C)C(OC2=O)([C@H](F)C[C@@H]2[C@@]5(C)CCC(=O)NC(C)(C)[C@@H]5CC[C@]24C)[C@H]13 | < 4.60 | 4.87 | < 4.60 |  |  |  |  |  |  |
| CO/C1=C\C(C)=C\[C@@H](C)[C@@H](O)[C@@H](C)C/C(C)=C/C=C/[C@H](OC)[C@@H]([C@@H](C)[C@@H](O)[C@H](C)[C@@]2(O)C[C@@H](O)[C@H](C)[C@@H](C(C)C)O2)OC1=O [BAFILOMYCIN A1] |  |  |  |  |  | 100 |  |  |  |
| C[C@H]1[C@H](C)CC[C@@]23CC[C@]4(C)C(OC2=O)([C@H](F)C[C@@H]2[C@@]5(C)CC[C@H](O)C(C)(C)[C@@H]5CC[C@]24C)[C@H]13 | 4.84 | 4.73 | 4.71 | 4.71 |  |  |  |  |  |
| C[C@H]1[C@H](C)CC[C@@]23CC[C@]4(C)C(OC2=O)([C@H](F)C[C@@H]2[C@@]5(C)CCC(=O)OC(C)(C)[C@@H]5CC[C@]24C)[C@H]13 |  |  |  |  |  |  | Nd(Insoluble) | Nd(Insoluble) | Nd(Insoluble) |
| C=C(C)[C@@H]1CC[C@]2(C)[C@H](C[C@@H](F)C34OC(=O)[C@@]5(CC[C@@H](C)[C@H](C)[C@@H]35)CC[C@]42C)[C@@]1(C)CCC(=O)NC | 5.17 | 5.17 | 5.35 | 5.52 | 4.92 |  |  |  |  |
| C=C(C)[C@@H]1CC[C@]2(C)[C@H](C[C@@H](F)C34OC(=O)[C@@]5(CC[C@@H](C)[C@H](C)[C@@H]35)CC[C@]42C)[C@@]1(C)CCC(=O)Nc1ccccc1 | < 4.30 | < 4.30 | < 4.30 |  |  |  |  |  |  |
| C=C(C)[C@@H]1CC[C@]2(C)[C@H](C[C@@H](F)C34OC(=O)[C@@]5(CC[C@@H](C)[C@H](C)[C@@H]35)CC[C@]42C)[C@@]1(C)CCC(N)=O | 4.62 | 4.66 | 4.64 |  |  |  |  |  |  |
| C=C(C)[C@@H]1CC[C@]2(C)[C@H](C[C@@H](F)C34OC(=O)[C@@]5(CC[C@@H](C)[C@H](C)[C@@H]35)CC[C@]42C)[C@@]1(C)CCC(=O)NCCc1cccc(Cl)c1 | < 4.30 | < 4.30 | < 4.30 |  |  |  |  |  |  |
| C=C(C)[C@@H]1CC[C@]2(C)[C@H](C[C@@H](F)C34OC(=O)[C@@]5(CC[C@@H](C)[C@H](C)[C@@H]35)CC[C@]42C)[C@@]1(C)CCC#N | < 4.77 | < 4.77 | < 4.77 |  |  |  |  |  |  |
| C[C@H]1[C@H](C)CC[C@]2(C(=O)O)CC[C@]3(C)C(=CC[C@@H]4[C@@]5(C)CC[C@H](O)C(C)(C)[C@@H]5CC[C@]43C)[C@H]12 [URSOLIC ACID] | 4.82 | 4.68 | 4.83 | 4.51 | 4.74 |  |  |  |  |
| C=C(C)[C@@H]1CC[C@]2(C)[C@H](C[C@@H](F)C34OC(=O)[C@@]5(CC[C@@H](C)[C@H](C)[C@@H]35)CC[C@]42C)[C@@]1(C)CCC(=O)O | < 4.30 | < 4.30 | < 4.30 |  |  |  |  |  |  |
| C=C(C)[C@@H]1CC[C@]2(C)[C@H](C[C@@H](F)C34OC(=O)[C@@]5(CC[C@@H](C)[C@H](C)[C@@H]35)CC[C@]42C)[C@@]1(C)CCC(=O)NCc1ccc(C)cc1 | < 4.30 | < 4.30 | < 4.30 |  |  |  |  |  |  |
| C[C@H]1[C@H](C)CC[C@@]23CC[C@]4(C)C(OC2=O)([C@H](F)C[C@@H]2[C@@]5(C)CCC(=O)C(C)(C)[C@@H]5CC[C@]24C)[C@H]13 | < 4.30 | < 4.30 | < 4.30 |  |  |  |  |  |  |
| C=C(C)[C@@H]1CC[C@]2(C)[C@H](C[C@@H](F)C34OC(=O)[C@@]5(CC[C@@H](C)[C@H](C)[C@@H]35)CC[C@]42C)[C@@]1(C)CCC(=O)NCCc1ccccc1OC | < 4.30 | < 4.30 | < 4.30 |  |  |  |  |  |  |
